The results in this text go back to ChEMBL document CHEMBL1157704, “Potent activity against K562 cells by polyamide-seco-CBI conjugates targeting histone H4 genes” (Bioorg Med Chem, 2010).

A word on the EC50: it is the concentration giving half of the maximal effect. Read a high EC50 as lower potency in that assay.

For assay [1], the system named is K562. Nature of the assay: Downregulation of histone H4E mRNA expression in human K562 cells at 250 nM after 48 hrs by real-time PCR analysis. The format is functional, cell-based. Put shortly:
(§1)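 Treated K562 cells were assayed by one-step real-time RT-PCR. Reverse transcription ran 50 °C for 10 min, then hot-start polymerase activation at 95 °C for 15 min. Cycling was 45 cycles of 95 °C 15 s, 55 °C 30 s and 72 °C 30 s. Levels were normalized to GAPDH mRNA; error shown as standard deviation.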
On the technique in general: Real-time PCR tracks product formation cycle by cycle.

For assay [2], the system named is K562. The assay is described as follows: Induction of apoptosis in human K562 cells assessed as non-viable necrotic cells at 250 nM after 48 hrs by annexin-V FITC and propidium iodide staining-based FACS analysis. The format is functional. Put shortly:
(§2)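 Treated K562 cells […] stained with Annexin V-FITC/propidium iodide. Apoptosis was scored by two-dimensional flow cytometry at a core FACS facility.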
A general note: In flow cytometry, cells or beads pass a laser one at a time.

Assay [3] relates to K562. Nature of the assay: Induction of apoptosis in human K562 cells assessed as late apoptotic cells at 250 nM after 48 hrs by annexin-V FITC and propidium iodide staining-based FACS analysis. Type of assay: functional. Put shortly: as §2
Assay [4] concerns K562. Nature of the assay: Cell cycle arrest in human K562 cells assessed as increase in accumulation at G2/M phase at 250 nM after 48 hrs propidium iodide staining-based FACS analysis. Type of assay: functional. Put shortly: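 K562 cells (ATCC, b3a2 Bcr-Abl) exposed to polyamide in culture medium and pelleted at 200g for 5 min. Pellets resuspended in PBS, fixed in prechilled 70% ethanol and stained with propidium iodide (50 µg/mL). DNA content read by flow cytometry as G0–G1, S and G2–M fractions; sub-2C DNA taken as fragmentation/apoptosis.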

For assay [5], the system named is K562. Nature of the assay: Induction of apoptosis in human K562 cells assessed as viable cells at 250 nM after 48 hrs by annexin-V FITC and propidium iodide staining-based FACS analysis. The format is functional. The conditions noted are these: K562, 48 h, read-out: Activity. A digest of the protocol:
as §2

Assay [6] deals with K562. Nature of the assay: Induction of apoptosis in human K562 cells assessed as early apoptotic cells at 250 nM after 48 hrs by annexin-V FITC and propidium iodide staining-based FACS analysis. Type of assay: functional. Put shortly: as §2
The test system of assay [7] is K562. Nature of the assay: Downregulation of histone H4C mRNA expression in human K562 cells at 250 nM after 48 hrs by real-time PCR analysis. Type of assay: functional. A digest of the protocol:
as §1

Assay [8] has as its system K562. Nature of the assay: Cytotoxicity against human K562 cells by MTS assay. The format is functional, cell-based. Put shortly: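 Proliferation of K562 cells (ATCC, standard culture) was read as mitochondrial conversion of the MTS tetrazolium to formazan, using the CellTiter 96 Aqueous One reagent. EC50 was derived from these readings.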
A general note: Tetrazolium dyes change colour on reduction, which living cells bring about.

Assay [9] concerns histone H4c gene fragment DNA (human). Nature of the assay: Binding affinity to 5'-AGAAAA-3' sequence of 223 bp human histone H4c gene fragment DNA assessed as DNA alkylating activity at 50 to 100 nM after 15 hrs by PAGE.

Active and inactive are the calls of the source. The calls are words filed in the database; no cut-off is given here.

`CN(C)CCCNC(=O)CCNC(=O)c1cc(NC(=O)c2cc(NC(=O)c3cc(NC(=O)c4cc(NC(=O)[C@H](CCNC(=O)CCCc5ccc(N(CCCl)CCCl)cc5)NC(=O)c5nc(NC(=O)CCNC(=O)c6nc(NC(=O)c7nccn7C)cn6C)cn5C)cn4C)cn3C)cn2C)cn1C`: the outcome in the assay on K562 [1] and with K562 [7] was inactive. Moreover, the Activity in the assay on K562 [2] amounted to 1.39%; in the assay on K562 [3], 8.88%; in the assay with K562 [6] it was 6.37%. The outcome in the assay with K562 [4] was Active. Moreover, in the assay on K562 [5], the viability at 0.25 µM is 83.4%.

Consider `CC(=O)Nc1cn(C)c(C(=O)Nc2cc(C(=O)Nc3cn(C)c(C(=O)Nc4cc(C(=O)NCCCC(=O)Nc5cn(C)c(C(=O)Nc6cc(C(=O)Nc7ccc8[nH]c(C(=O)N9CC(CCl)c%10c9cc(O)c9ccccc%109)cc8c7)n(C)c6)n5)n(C)c4)n3)n(C)c2)n1` (centres undefined), for which the concentration giving a half-maximal response (EC50) in the assay with K562 [8] turned out to be 33 nM. Further, in assay [9], the outcome was Active.

On to `CC(=O)Nc1cc(C(=O)Nc2cc(C(=O)NCCC(=O)N[C@@H](CCNC(=O)c3cc(NC(=O)c4nc(NC(=O)c5cc(NC(=O)c6nc(NC(C)=O)cn6C)cn5C)cn4C)cn3C)C(=O)Nc3cn(C)c(C(=O)Nc4cc(C(=O)Nc5ccc6[nH]c(C(=O)N7CC(CCl)c8c7cc(O)c7ccccc87)cc6c5)n(C)c4)n3)n(C)c2)n(C)c1` (some centres undefined), for which, in the assay on K562 [8], the EC50 turned out to be 17 nM. The outcome in assay [9] was Active.

As to `CN(C)CCCNC(=O)CCNC(=O)c1cc(NC(=O)c2cc(NC(=O)c3cc(NC(=O)c4cc(NC(=O)[C@@H](CCNC(=O)CCCc5ccc(N(CCCl)CCCl)cc5)NC(=O)c5nc(NC(=O)CCNC(=O)c6nc(NC(=O)c7nccn7C)cn6C)cn5C)cn4C)cn3C)cn2C)cn1C`, a half-maximal effect in the assay with K562 [8] (EC50) was put at 300 nM. In addition, the outcome with K562 [1] and in the assay with K562 [4] was Active. The Activity in the assay on K562 [2] is reported as 1.1%; in the assay with K562 [3], 10.6%; in the assay on K562 [6], 10.3%; with K562 [7], 52%. Also, the viability at 0.25 µM in the assay with K562 [5] came out at 78.1%.

As for `CN(C)CCCNC(=O)CCNC(=O)c1cc(NC(=O)c2cc(NC(=O)c3cc(NC(=O)c4nc(NC(=O)[C@@H](CCNC(=O)CCCc5ccc(N(CCCl)CCCl)cc5)NC(=O)c5cc(NC(=O)c6cc(NC(=O)CCNC(=O)c7nccn7C)cn6C)cn5C)cn4C)cn3C)cn2C)cn1C`, the EC50 in the assay on K562 [8] came to 81 nM. Also, the result in the assay on K562 [1] and in the assay on K562 [4] was Active. The Activity in the assay with K562 [2] is 3.69%; in the assay on K562 [3], 9.12%; with K562 [6] it was 10.4%; in the assay on K562 [7], 81%. Also, the viability at 0.25 µM in the assay on K562 [5] was 76.8%.

In turn, `CC(=O)Nc1cc(C(=O)Nc2cc(C(=O)NCCC(=O)N[C@@H](CCNC(=O)c3cc(NC(=O)c4nc(NC(=O)CCNC(=O)c5nc(NC(C)=O)cn5C)cn4C)cn3C)C(=O)Nc3cn(C)c(C(=O)Nc4cc(C(=O)Nc5ccc6[nH]c(C(=O)N7CC(CCl)c8c7cc(O)c7ccccc87)cc6c5)n(C)c4)n3)n(C)c2)n(C)c1` (some centres undefined) gave an EC50 in the assay on K562 [8] of 38 nM. In addition, the result in assay [9] was Active.
